Laboratory results taken from ChEMBL document CHEMBL2331272, “Bromotyrosine alkaloids from the Australian marine sponge Pseudoceratina verrucosa” (J Nat Prod, 2013).

What was measured:
[1] = tested on: PC-3; test: Cytotoxicity against human PC3 cells assessed as inhibition of cell viability at 100 uM after 72 hrs by alamar blue assay; format: functional; conditions: PC-3, 72 h
Outline: (§1)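 HeLa and PC3 cells grown in RPMI with 10% FBS and penicillin/streptomycin, 37 °C, 5% CO2; 1000 cells/well adhered overnight. Ten-point dilutions, final 100 μM to 3 nM, 1% DMSO, triplicate; 72 h exposure. Alamar blue added (10% final), fluorescence ex 535/em 590 nm. IC50 by nonlinear regression; IC50 or % inhibition at 100 μM as mean SD of two independent experiments.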

[2] = tested on: HeLa; test: Cytotoxicity against human HeLa cells assessed as inhibition of cell viability at 100 uM after 72 hrs by alamar blue assay; format: functional; outline: as §1
[3] = tested on: NFF; test: Cytotoxicity against human NFF cells assessed as inhibition of cell viability at 100 uM after 72 hrs by alamar blue assay; format: functional
Outline: (§2)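 NFF fibroblasts grown in DMEM with 10% FBS and penicillin/streptomycin, 37 °C, 5% CO2; 1000 cells/well seeded and adhered overnight. Compounds tested in ten-point series, final 100 μM to 3 nM, 1% DMSO, triplicate wells; 72 h incubation. Readout by Alamar blue (10% final), ex 535/em 590 nm. IC50 by nonlinear regression; IC50 or % inhibition at 100 μM as mean SD, two independent experiments.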

[4] = tested on: NFF; test: Cytotoxicity against human NFF cells assessed as inhibition of cell viability after 72 hrs by alamar blue assay; format: functional, cell-based; outline: as §2
[5] = tested on: PC-3; test: Cytotoxicity against human PC3 cells assessed as inhibition of cell viability after 72 hrs by alamar blue assay; format: functional, cell-based; conditions: PC-3, 72 h; outline: as §1
[6] = tested on: HeLa; test: Cytotoxicity against human HeLa cells assessed as inhibition of cell viability after 72 hrs by alamar blue assay; format: functional, cell-based; outline: as §1

Structure (SMILES)	inhibition at 100 µM [1]	inhibition at 100 µM [2]	inhibition at 100 µM [3]	IC50 [4]	IC50 [5]	IC50 [6]
CN(C)CCCOc1c(Br)cc([C@H]2CNC(=O)O2)cc1Br	35%	44%	29%			
COC1=C(Br)[C@H](O)[C@@]2(C=C1Br)CC(C(=O)NCCCc1cnc(N)[nH]1)=NO2 [AEROPHOBIN 2]	66%	20%	25%			
COc1ccc(C/C(=N\O)C(=O)NC[C@@H](O)c2cc(Br)c(OCCCN(C)C)c(Br)c2)cc1Br				16 µM	4.9 µM	19 µM
COC1=C(Br)[C@H](O)[C@@]2(C=C1Br)CC(C(=O)NCC(O)c1cc(Br)c(OC[C@H](O)CNC(=O)C3=NO[C@]4(C=C(Br)C(OC)=C(Br)[C@@H]4O)C3)c(Br)c1)=NO2 (stereo not given in full) [FOSTULARIN 3]	60%	46%	48%			
COC1=C(Br)[C@H](O)[C@@]2(C=C1Br)CC(C(=O)NCC(O)c1cc(Br)c(OC[C@H]3CNC(=O)O3)c(Br)c1)=NO2 (stereo not given in full) [FOSTULARIN 2]	73%		68%			40 µM
